# ChEMBL document CHEMBL5058577, “EUbOPEN Chemogenomics Library 2 (Multiplex)” (2022)
# Test system: HEK-293T
# Assay: Multiplex assay against HEK293T
# Assay type: toxicity, cell-based
# Details: human
# Procedure, shortened: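 Cells were classed with CellPathfinder machine-learning gating, first as Hoechst high-intensity objects or normal cells, then (normal cells) as healthy, pyknosed or fragmented nuclei, and finally (pyknosed cells) as mitotic or apoptotic. Staining of live cells at seeding used Hoechst33342, BioTracker Green Microtubule Cytoskeleton Dye, MitoTracker Red and Annexin V Alexa Fluor 680, with imaging on a CQ1 microscope at 37°C and 5% CO2 after compound addition. Tubulin, mitochondrial-mass and membrane-permeability phenotypes are per cents of healthy-nucleus cells.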
# [1] = 12 h, 1 µM, compound concentration 1 uM, replicate 1
# [2] = 12 h, 1 µM, compound concentration 1 uM, replicate 2
# [3] = 12 h, 10 µM, compound concentration 10 uM, replicate 1
# [4] = 12 h, 10 µM, compound concentration 10 uM, replicate 2
# [5] = 24 h, 1 µM, compound concentration 1 uM, replicate 1
# [6] = 24 h, 1 µM, compound concentration 1 uM, replicate 2
# [7] = 24 h, 10 µM, compound concentration 10 uM, replicate 1
# [8] = 24 h, 10 µM, compound concentration 10 uM, replicate 2
# [9] = 48 h, 1 µM, compound concentration 1 uM, replicate 1
# [10] = 48 h, 1 µM, compound concentration 1 uM, replicate 2
# [11] = 48 h, 10 µM, compound concentration 10 uM, replicate 1
# [12] = 48 h, 10 µM, compound concentration 10 uM, replicate 2
structure (smiles),measurement,setting,value
N#Cc1c(Oc2cccc(OS(=O)(=O)CCCC(F)(F)F)c2)cccc1C(F)(F)F,Population Apoptotic (%),[1],35%
same,Population Fragmented Nuclei (%),[1],4%
same,Population Healthy Nuclei (%),[1],86%
same,Population Hoechst High Intensity Objects (%),[1],5%
same,Population Membrane Permeable-Phenotype (%),[1],0%
same,Population Mitochondria Different-Phenotype (%),[1],46%
same,Population Mitotic Cells (%),[1],65%
same,Population Normal (%),[1],94%
same,Population Pyknosed Nuclei (%),[1],8%
same,Population Tubulin-Different-Phenotype (%),[1],38%
same,Total Cell Count,[1],490
same,Population Apoptotic (%),[2],63%
same,Population Fragmented Nuclei (%),[2],6%
same,Population Healthy Nuclei (%),[2],75%
same,Population Hoechst High Intensity Objects (%),[2],11%
same,Population Mitochondria Different-Phenotype (%),[2],60%
same,Population Mitotic Cells (%),[2],36%
same,Population Normal (%),[2],88%
same,Population Pyknosed Nuclei (%),[2],17%
same,Population Tubulin-Different-Phenotype (%),[2],28%
same,Total Cell Count,[2],349
same,Population Apoptotic (%),[3],42%
same,Population Fragmented Nuclei (%),[3],8%
same,Population Healthy Nuclei (%),[3],65%
same,Population Hoechst High Intensity Objects (%),[3],10%
same,Population Membrane Permeable-Phenotype (%),[3],0%
same,Population Mitochondria Different-Phenotype (%),[3],74%
same,Population Mitotic Cells (%),[3],57%
same,Population Normal (%),[3],89%
same,Population Pyknosed Nuclei (%),[3],25%
same,Population Tubulin-Different-Phenotype (%),[3],65%
same,Total Cell Count,[3],290
same,Population Apoptotic (%),[4],44%
same,Population Fragmented Nuclei (%),[4],6%
same,Population Healthy Nuclei (%),[4],64%
same,Population Hoechst High Intensity Objects (%),[4],40%
same,Population Mitochondria Different-Phenotype (%),[4],81%
same,Population Mitotic Cells (%),[4],55%
same,Population Normal (%),[4],59%
same,Population Pyknosed Nuclei (%),[4],28%
same,Population Tubulin-Different-Phenotype (%),[4],58%
same,Total Cell Count,[4],318
same,Population Apoptotic (%),[5],28%
same,Population Fragmented Nuclei (%),[5],10%
same,Population Healthy Nuclei (%),[5],77%
same,Population Hoechst High Intensity Objects (%),[5],3%
same,Population Membrane Permeable-Phenotype (%),[5],0%
same,Population Mitochondria Different-Phenotype (%),[5],34%
same,Population Mitotic Cells (%),[5],71%
same,Population Normal (%),[5],96%
same,Population Pyknosed Nuclei (%),[5],12%
same,Population Tubulin-Different-Phenotype (%),[5],26%
same,Total Cell Count,[5],654
same,Population Apoptotic (%),[6],60%
same,Population Fragmented Nuclei (%),[6],8%
same,Population Healthy Nuclei (%),[6],81%
same,Population Hoechst High Intensity Objects (%),[6],9%
same,Population Mitochondria Different-Phenotype (%),[6],48%
same,Population Mitotic Cells (%),[6],40%
same,Population Normal (%),[6],90%
same,Population Pyknosed Nuclei (%),[6],9%
same,Population Tubulin-Different-Phenotype (%),[6],20%
same,Total Cell Count,[6],412
same,Population Apoptotic (%),[7],43%
same,Population Fragmented Nuclei (%),[7],9%
same,Population Healthy Nuclei (%),[7],77%
same,Population Hoechst High Intensity Objects (%),[7],13%
same,Population Membrane Permeable-Phenotype (%),[7],0%
same,Population Mitochondria Different-Phenotype (%),[7],66%
same,Population Mitotic Cells (%),[7],56%
same,Population Normal (%),[7],86%
same,Population Pyknosed Nuclei (%),[7],13%
same,Population Tubulin-Different-Phenotype (%),[7],56%
same,Total Cell Count,[7],338
same,Population Apoptotic (%),[8],45%
same,Population Fragmented Nuclei (%),[8],10%
same,Population Healthy Nuclei (%),[8],61%
same,Population Hoechst High Intensity Objects (%),[8],47%
same,Population Mitochondria Different-Phenotype (%),[8],68%
same,Population Mitotic Cells (%),[8],54%
same,Population Normal (%),[8],52%
same,Population Pyknosed Nuclei (%),[8],27%
same,Population Tubulin-Different-Phenotype (%),[8],41%
same,Total Cell Count,[8],312
same,Population Apoptotic (%),[9],20%
same,Population Fragmented Nuclei (%),[9],13%
same,Population Healthy Nuclei (%),[9],81%
same,Population Hoechst High Intensity Objects (%),[9],1%
same,Population Membrane Permeable-Phenotype (%),[9],1%
same,Population Mitochondria Different-Phenotype (%),[9],21%
same,Population Mitotic Cells (%),[9],79%
same,Population Normal (%),[9],98%
same,Population Pyknosed Nuclei (%),[9],5%
same,Population Tubulin-Different-Phenotype (%),[9],15%
same,Total Cell Count,[9],986
same,Population Apoptotic (%),[10],56%
same,Population Fragmented Nuclei (%),[10],12%
same,Population Healthy Nuclei (%),[10],82%
same,Population Hoechst High Intensity Objects (%),[10],5%
same,Population Membrane Permeable-Phenotype (%),[10],0%
same,Population Mitochondria Different-Phenotype (%),[10],23%
same,Population Mitotic Cells (%),[10],43%
same,Population Normal (%),[10],94%
same,Population Tubulin-Different-Phenotype (%),[10],13%
same,Total Cell Count,[10],568
same,Population Apoptotic (%),[11],44%
same,Population Fragmented Nuclei (%),[11],11%
same,Population Healthy Nuclei (%),[11],78%
same,Population Hoechst High Intensity Objects (%),[11],5%
same,Population Membrane Permeable-Phenotype (%),[11],0%
same,Population Mitochondria Different-Phenotype (%),[11],44%
same,Population Mitotic Cells (%),[11],55%
same,Population Normal (%),[11],94%
same,Population Pyknosed Nuclei (%),[11],10%
same,Population Tubulin-Different-Phenotype (%),[11],29%
same,Total Cell Count,[11],464
same,Population Apoptotic (%),[12],58%
same,Population Healthy Nuclei (%),[12],69%
same,Population Hoechst High Intensity Objects (%),[12],24%
same,Population Mitochondria Different-Phenotype (%),[12],47%
same,Population Mitotic Cells (%),[12],41%
same,Population Normal (%),[12],75%
same,Population Pyknosed Nuclei (%),[12],18%
same,Population Tubulin-Different-Phenotype (%),[12],23%
same,Total Cell Count,[12],363
